Results: article PMC3548047 (Nature, 2013)
Where a SMILES comes first, the peptide text is derived from it. The star is where a group is joined. Myristoyl = CCCCCCCCCCCCCC(=O)*

Legend:
PKCι = biological target: T1, PKCι (Rattus norvegicus, UniProt F1M7Y5); assay: LANCE TR-FRET in vitro kinase assay, purified PKCι; assay type: biochemical
T1 sequence (F1M7Y5 1-596): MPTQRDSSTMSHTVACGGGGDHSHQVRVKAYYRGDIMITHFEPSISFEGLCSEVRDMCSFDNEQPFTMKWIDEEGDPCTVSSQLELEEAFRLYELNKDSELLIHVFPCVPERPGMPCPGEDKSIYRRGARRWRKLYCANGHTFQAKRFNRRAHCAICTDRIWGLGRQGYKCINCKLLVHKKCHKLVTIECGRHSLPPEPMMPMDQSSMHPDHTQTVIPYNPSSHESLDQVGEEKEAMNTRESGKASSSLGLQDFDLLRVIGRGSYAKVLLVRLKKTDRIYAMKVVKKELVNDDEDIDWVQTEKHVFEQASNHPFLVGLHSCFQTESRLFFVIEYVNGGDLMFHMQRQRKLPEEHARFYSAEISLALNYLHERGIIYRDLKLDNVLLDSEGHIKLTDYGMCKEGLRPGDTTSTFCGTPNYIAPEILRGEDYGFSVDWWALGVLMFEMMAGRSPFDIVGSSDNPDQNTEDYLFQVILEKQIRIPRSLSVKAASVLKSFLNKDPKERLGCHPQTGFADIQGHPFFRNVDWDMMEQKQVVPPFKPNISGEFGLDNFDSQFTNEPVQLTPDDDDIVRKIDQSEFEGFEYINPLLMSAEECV

PKMζ = biological target: T2, PKMζ (Rattus norvegicus, UniProt P09217); assay: LANCE TR-FRET in vitro kinase assay, purified PKMζ; assay type: biochemical
T2 sequence (P09217 1-409 isoform P09217-2): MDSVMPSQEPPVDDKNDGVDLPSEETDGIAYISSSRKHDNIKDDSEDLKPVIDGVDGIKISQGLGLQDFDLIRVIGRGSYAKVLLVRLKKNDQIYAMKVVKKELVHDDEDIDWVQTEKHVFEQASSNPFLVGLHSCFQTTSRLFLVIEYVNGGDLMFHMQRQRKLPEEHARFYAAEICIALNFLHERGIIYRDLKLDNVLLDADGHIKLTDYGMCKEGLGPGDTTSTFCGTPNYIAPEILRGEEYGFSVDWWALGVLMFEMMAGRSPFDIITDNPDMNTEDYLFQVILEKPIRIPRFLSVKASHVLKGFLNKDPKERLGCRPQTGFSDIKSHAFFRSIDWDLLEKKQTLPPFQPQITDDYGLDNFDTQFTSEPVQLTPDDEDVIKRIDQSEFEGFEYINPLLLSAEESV

fear memory in rats = details: ZIP administration into the amygdala; cited from earlier work
[1] = tested on: Prkcz−/− mice (cocaine reward memory); assay type: in vivo; details: ZIP 10 nmol/µl, 1 µl per side into NAc
In short: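 Two-chamber CPP with 20-min conditioning sessions; saline or cocaine 10 mg/kg i.p., counterbalanced. Bilateral cannulae placed in the NAc (1.40 mm anterior, ±1.0 mm lateral, −3.8 mm ventral) under ketamine/xylazine, with one week of recovery. ZIP at 10 mM in 0.9% saline, or saline, via injectors 0.7 mm past the guides, left 1 min. Index: cocaine-side time on test minus preconditioning time. Mice with placements outside the NAc (Nissl) and Grubbs outliers excluded.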

PKCζ = biological target: T3, PKCζ (Rattus norvegicus, UniProt P09217); assay: LANCE TR-FRET in vitro kinase assay, purified PKCζ; assay type: biochemical
T3 sequence (P09217 1-592): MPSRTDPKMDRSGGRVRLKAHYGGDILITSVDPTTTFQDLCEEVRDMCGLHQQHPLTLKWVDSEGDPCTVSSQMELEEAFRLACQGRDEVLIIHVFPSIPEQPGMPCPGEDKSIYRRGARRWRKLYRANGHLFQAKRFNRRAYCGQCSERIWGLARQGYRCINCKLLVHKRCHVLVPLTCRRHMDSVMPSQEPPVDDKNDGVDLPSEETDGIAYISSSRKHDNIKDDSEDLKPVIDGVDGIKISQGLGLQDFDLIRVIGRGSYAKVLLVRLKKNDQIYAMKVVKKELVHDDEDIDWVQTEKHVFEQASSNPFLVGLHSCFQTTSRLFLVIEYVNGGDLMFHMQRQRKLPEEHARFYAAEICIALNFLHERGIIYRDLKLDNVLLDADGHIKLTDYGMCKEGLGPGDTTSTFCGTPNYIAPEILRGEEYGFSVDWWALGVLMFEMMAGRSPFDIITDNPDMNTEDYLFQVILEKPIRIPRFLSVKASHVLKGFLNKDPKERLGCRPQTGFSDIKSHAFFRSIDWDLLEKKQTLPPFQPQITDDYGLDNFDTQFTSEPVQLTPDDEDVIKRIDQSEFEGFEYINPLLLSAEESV

[2] = tested on: object location memory in rats; details: ZIP bilaterally into the hippocampus; cited from earlier work
[3] = tested on: cocaine reward memory in rats; details: ZIP injection into the NAc; cited from earlier work
[4] = tested on: Prkcz−/− mice (drug reward memory); assay: Cocaine conditioned place preference, non-cannulated Prkcz−/− mice; assay type: in vivo; details: cocaine 10 mg/kg i.p.; male mice; t=0.153, P=0.88

| Compound | Ki (PKCι) [µM] | Ki (PKMζ) [µM] | inhibition of PKMζ, PKCι and PKCζ compared (Ki), in words (PKMζ; in vitro kinase assay, PKMζ) | Ki (PKCζ) [µM] | further results |
| --- | --- | --- | --- | --- | --- |
| CCCCCCCCCCCCCC(=O)N[C@@H](CO)C(=O)N[C@H](C(=O)N[C@@H](Cc1ccc(O)cc1)C(=O)N[C@@H](CCCNC(=N)N)C(=O)N[C@@H](CCCNC(=N)N)C(=O)NCC(=O)N[C@@H](C)C(=O)N[C@@H](CCCNC(=N)N)C(=O)N[C@@H](CCCNC(=N)N)C(=O)N[C@@H](Cc1c[nH]c2ccccc12)C(=O)N[C@@H](CCCNC(=N)N)C(=O)N[C@@H](CCCCN)C(=O)N[C@@H](CC(C)C)C(=O)O)[C@@H](C)CC [ZIP, myristoylated zeta inhibitory peptide] (Myristoyl-SIYRRGARRWRKL-OH; C-terminus assumed) | 1.43 | 2.11 | inhibited PKMζ, PKCι and PKCζ with similar Ki values | 1.7 | difference in Ki values between ZIP and scrambled ZIP (PKMζ; PKMζ, in vitro kinase assay): 7.3 -fold; performance in cued fear conditioning, in words (fear memory in rats): impaired; t statistic for ZIP versus saline, cocaine CPP [1]: 2.258; object location memory performance, in words [2]: impaired; cocaine reward memory, in words [3]: can erase cocaine reward memory |
| COC(=O)[C@H]1[C@@H](OC(=O)c2ccccc2)C[C@@H]2CC[C@H]1N2C [cocaine] | – | – | – | – | cocaine CPP index, Prkcz−/− versus wild-type, in words [4]: no genotype difference in the cocaine CPP index |
| CCCCCCCCCCCCCC(=O)N[C@@H](CCCNC(=N)N)C(=O)N[C@@H](CC(C)C)C(=O)N[C@@H](Cc1ccc(O)cc1)C(=O)N[C@@H](CCCNC(=N)N)C(=O)N[C@@H](CCCCN)C(=O)N[C@@H](CCCNC(=N)N)C(=O)N[C@H](C(=O)N[C@@H](Cc1c[nH]c2ccccc12)C(=O)N[C@@H](CCCNC(=N)N)C(=O)N[C@@H](CO)C(=O)N[C@@H](C)C(=O)NCC(=O)N[C@@H](CCCNC(=N)N)C(=O)O)[C@@H](C)CC [Scrambled ZIP] (Myristoyl-RLYRKRIWRSAGR-OH; N-terminus and C-terminus assumed) | 4.92 | 15.4 | inhibited PKMζ, PKCι and PKCζ with similar Ki values | 5.51 | – |
| COc1ccc2c(c[n+](C)c3c4cc5c(cc4ccc23)OCO5)c1OC [Chelerythrine, chelerythrine] | – | 76 | – | – | inhibition of PKMζ with DTT, in words (PKMζ; 1 mM DTT included): lost all inhibitory activity; appearance in the presence of DTT (PKMζ; 1 mM DTT present): changed color; inhibition of PKMζ without DTT, in words (PKMζ; assayed without dithiothreitol (DTT)): weak inhibitor of PKMζ |
